# Measurements published in ChEMBL document CHEMBL4145468, “Synthesis and biological evaluation of new steroidal pyridines as potential anti-prostate cancer agents” (Eur J Med Chem, 2018).
# Calls of active or inactive are those of the source. The calls are words filed in the database; no cut-off is given here.
# What was measured:
# [1] = system: PC-3; assay: Induction of apoptosis in human PC3 cells assessed as necrotic cells at 1 uM after 48 hrs by AnnexinV-FITC/propidium iodide staining-based flow cytometric analysis (reference value: 0.5%); type: functional
# [2] = system: PC-3; assay: Cell cycle arrest in human PC3 cells assessed as accumulation of cells at G1 phase at 0.5 uM after 48 hrs by RNase/propidium iodide staining-based flow cytometric analysis (reference value: 61.95%); type: functional
# [3] = system: PC-3; assay: Induction of apoptosis in human PC3 cells assessed as late apoptotic cells at 1 uM after 48 hrs by AnnexinV-FITC/propidium iodide staining-based flow cytometric analysis (reference value: 0.1%); type: functional
# [4] = system: PC-3; assay: Antimigratory activity in human PC3 cells assessed as increase in E-cadherin at 0.5 to 2 uM after 48 hrs by Western blot analysis; type: functional, cell-based
# Procedure, shortened: (§1)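 PC-3 cells treated 48 h with compound at several concentrations, lysed in NP-40/SDS/deoxycholate buffer with PMSF. Equal lysate amounts resolved by SDS-PAGE, transferred to nitrocellulose, blocked in 5% milk 2 h, primary antibody overnight at 4 °C, HRP secondary, ECL detection; GAPDH as loading control.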
# [5] = system: PC-3; assay: Induction of apoptosis in human PC3 cells assessed as early apoptotic cells at 1 uM after 48 hrs by AnnexinV-FITC/propidium iodide staining-based flow cytometric analysis (reference value: 0.3%); type: functional
# [6] = system: PC-3; assay: Cell cycle arrest in human PC3 cells assessed as accumulation of cells at G1 phase at 1 uM after 48 hrs by RNase/propidium iodide staining-based flow cytometric analysis (reference value: 61.95%); type: functional
# [7] = system: MGC-803; assay: Antiproliferative activity against human MGC803 cells after 72 hrs by MTT assay; type: functional, cell-based; conditions: MGC-803, 72 h
# Procedure, shortened: (§2)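 Exponentially growing cells, 4×10^3/well, attached 24 h, then medium replaced with fresh medium holding graded compound concentrations for 72 h. MTT (5 mg/mL stock) added for 4 h, formazan dissolved in DMSO, absorbance at 570 nm; IC50 calculated from dose-response data.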
# [8] = system: LNCaP; assay: Antiproliferative activity against human LNCAP cells after 72 hrs by MTT assay; type: functional, cell-based; procedure, shortened: as §2
# [9] = system: PC-3; assay: Induction of apoptosis in human PC3 cells assessed as viable cells at 1 uM after 48 hrs by AnnexinV-FITC/propidium iodide staining-based flow cytometric analysis (reference value: 99.1%); type: functional; conditions: PC-3, 48 h, read-out: Activity
# [10] = system: PC-3; assay: Induction of apoptosis in human PC3 cells assessed as early apoptotic cells at 2 uM after 48 hrs by AnnexinV-FITC/propidium iodide staining-based flow cytometric analysis (reference value: 0.3%); type: functional
# [11] = system: PC-3; assay: Inhibition of colony formation in human PC3 cells at 0.5 to 2 uM after 7 days by crystal violet staining-based assay; type: functional, cell-based
# Procedure, shortened: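 About 2000 PC-3 cells/well seeded, after 24 h medium replaced with compound-containing medium for 7 days. Colonies PBS-washed, fixed in 4% paraformaldehyde 30 min, crystal violet stained 30 min, destained with PBS before evaluation. Repeated three times.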
# [12] = system: PC-3; assay: Cell cycle arrest in human PC3 cells assessed as accumulation of cells at S phase at 2 uM after 48 hrs by RNase/propidium iodide staining-based flow cytometric analysis (reference value: 30.89%); type: functional
# [13] = system: PC-3; assay: Antimigratory activity in human PC3 cells assessed as increase in occludin at 0.5 to 2 uM after 48 hrs by Western blot analysis; type: functional, cell-based; procedure, shortened: as §1
# [14] = system: PC-3; assay: Induction of apoptosis in human PC3 cells assessed as viable cells at 2 uM after 48 hrs by AnnexinV-FITC/propidium iodide staining-based flow cytometric analysis (reference value: 99.1%); type: functional; conditions: PC-3, 48 h, read-out: Activity
# [15] = system: PC-3; assay: Antiproliferative activity against human PC3 cells after 72 hrs by MTT assay; type: functional, cell-based; conditions: PC-3, 72 h; procedure, shortened: as §2
# [16] = system: PC-3; assay: Induction of apoptosis in human PC3 cells assessed as chromatin shrinkage at 0.5 to 2 uM after 48 hrs by Hoechst 33258 staining-based fluorescence microscopic analysis; type: functional, cell-based
# Procedure, shortened: (§3)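 PC-3 cells, 3×10^5/well, grown 48 h, then treated with compound at varying concentrations 48 h. Methanol-fixed ~20 min, stained with 5 ug/mL Hoechst-33258 in PBS with 0.5% Triton X-100 in dark ≥30 min; nuclear condensation/fragmentation scored by UV fluorescence microscopy.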
# [17] = system: PC-3; assay: Induction of apoptosis in human PC3 cells assessed as increase in caspase-3 activation after 48 hrs by Western blot analysis; type: functional, cell-based; procedure, shortened: as §1
# [18] = system: PC-3; assay: Cell cycle arrest in human PC3 cells assessed as accumulation of cells at S phase at 1 uM after 48 hrs by RNase/propidium iodide staining-based flow cytometric analysis (reference value: 30.89%); type: functional
# [19] = system: PC-3; assay: Induction of apoptosis in human PC3 cells assessed as increase in cleaved PARP after 48 hrs by Western blot analysis; type: functional, cell-based; procedure, shortened: as §1
# [20] = system: PC-3; assay: Antimigratory activity in human PC3 cells after 48 hrs by wound-healing assay; type: functional, cell-based
# Procedure, shortened: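 PC-3 cells seeded at 3×10^5/well, grown to 80–90% confluence, monolayer scratched with pipette tip, washed, then exposed to compound (0, 0.5, 1.0, 2.0 μM) for 48 h. Wound photographed by inverted microscopy. At least three experiments.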
# [21] = system: PC-3; assay: Antimigratory activity in human PC3 cells after 24 hrs by transwell assay
# [22] = system: ECa-109 cell line; assay: Antiproliferative activity against human EC109 cells after 72 hrs by MTT assay; type: functional, cell-based; conditions: ECa-109, 72 h; procedure, shortened: as §2
# [23] = system: PC-3; assay: Antimigratory activity in human PC3 cells assessed as decrease in N-Cadherin at 0.5 to 2 uM after 48 hrs by Western blot analysis; type: functional, cell-based; procedure, shortened: as §1
# [24] = system: PC-3; assay: Cell cycle arrest in human PC3 cells assessed as accumulation of cells at S phase at 0.5 uM after 48 hrs by RNase/propidium iodide staining-based flow cytometric analysis (reference value: 30.89%); type: functional
# [25] = system: PC-3; assay: Cell cycle arrest in human PC3 cells assessed as accumulation of cells at G1 phase at 2 uM after 48 hrs by RNase/propidium iodide staining-based flow cytometric analysis (reference value: 61.95%); type: functional
# [26] = system: PC-3; assay: Induction of apoptosis in human PC3 cells assessed as increase in caspase-9 activation after 48 hrs by Western blot analysis; type: functional, cell-based; procedure, shortened: as §1
# [27] = system: PC-3; assay: Cell cycle arrest in human PC3 cells assessed as accumulation of cells at G2 phase at 1 uM after 48 hrs by RNase/propidium iodide staining-based flow cytometric analysis (reference value: 7.17%); type: functional
# [28] = system: PC-3; assay: Induction of apoptosis in human PC3 cells assessed as cell rounding at 0.5 to 2 uM after 48 hrs by Hoechst 33258 staining-based fluorescence microscopic analysis; type: functional; procedure, shortened: as §3
# [29] = system: PC-3; assay: Induction of apoptosis in human PC3 cells assessed as necrotic cells at 0.5 uM after 48 hrs by AnnexinV-FITC/propidium iodide staining-based flow cytometric analysis (reference value: 0.5%); type: functional
# [30] = system: GES1; assay: Antiproliferative activity against human GES-1 cells after 72 hrs by MTT assay; type: cell-based; conditions: GES1, 72 h; procedure, shortened: as §2
# [31] = system: PC-3; assay: Cell cycle arrest in human PC3 cells assessed as accumulation of cells at G2 phase at 2 uM after 48 hrs by RNase/propidium iodide staining-based flow cytometric analysis (reference value: 7.17%); type: functional
# [32] = system: PC-3; assay: Induction of apoptosis in human PC3 cells assessed as formation of apoptotic bodies at 0.5 to 2 uM after 48 hrs by Hoechst 33258 staining-based fluorescence microscopic analysis; type: functional, cell-based; procedure, shortened: as §3
# [33] = system: PC-3; assay: Anti-invasive activity in human PC3 cells after 48 hrs by matrigel-coated transwell assay; type: functional, cell-based
# [34] = system: PC-3; assay: Induction of apoptosis in human PC3 cells assessed as early apoptotic cells at 0.5 uM after 48 hrs by AnnexinV-FITC/propidium iodide staining-based flow cytometric analysis (reference value: 0.3%); type: functional
# [35] = system: PC-3; assay: Cell cycle arrest in human PC3 cells assessed as accumulation of cells at G2 phase at 0.5 uM after 48 hrs by RNase/propidium iodide staining-based flow cytometric analysis (reference value: 7.17%); type: functional
# [36] = system: PC-3; assay: Induction of apoptosis in human PC3 cells after 48 hrs by AnnexinV-FITC/propidium iodide staining-based flow cytometric analysis; type: functional, cell-based
# [37] = system: PC-3; assay: Antimigratory activity in human PC3 cells assessed as decrease in vimentin at 0.5 to 2 uM after 48 hrs by Western blot analysis; type: functional, cell-based; procedure, shortened: as §1
# [38] = system: PC-3; assay: Induction of apoptosis in human PC3 cells assessed as late apoptotic cells at 0.5 uM after 48 hrs by AnnexinV-FITC/propidium iodide staining-based flow cytometric analysis (reference value: 0.1%); type: functional
# [39] = system: PC-3; assay: Induction of apoptosis in human PC3 cells assessed as necrotic cells at 2 uM after 48 hrs by AnnexinV-FITC/propidium iodide staining-based flow cytometric analysis (reference value: 0.5%); type: functional
# [40] = system: PC-3; assay: Induction of apoptosis in human PC3 cells assessed as viable cells at 0.5 uM after 48 hrs by AnnexinV-FITC/propidium iodide staining-based flow cytometric analysis (reference value: 99.1%); type: functional; conditions: PC-3, 48 h, read-out: Activity
# [41] = system: PC-3; assay: Induction of apoptosis in human PC3 cells assessed as late apoptotic cells at 2 uM after 48 hrs by AnnexinV-FITC/propidium iodide staining-based flow cytometric analysis (reference value: 0.1%); type: functional
smiles,measurement,setting,value
CCOc1cc(-c2cccnc2)cc([C@H]2CC[C@H]3[C@@H]4CC=C5C[C@@H](O)CC[C@]5(C)[C@H]4CC[C@]23C)n1,Activity,[1],2.5%
same,Activity,[2],55.52%
same,Activity,[3],11.7%
same,Activity,[4],Active
same,Activity,[5],9.1%
same,Activity,[6],55.44%
same,IC50,[7],2.75 µM
same,IC50,[8],8.48 µM
same,viability at 1 µM,[9],76.7%
same,Activity,[10],7.3%
same,inhibition,[11],Active
same,Activity,[12],35.77%
same,Activity,[13],Active
same,viability at 2 µM,[14],73.3%
same,IC50,[15],1.55 µM
same,Activity,[16],Active
same,Activity,[17],Dose-dependent effect
same,Activity,[18],33.48%
same,Activity,[19],Dose-dependent effect
same,Activity,[20],Dose-dependent effect
same,Activity,[21],Dose-dependent effect
same,IC50,[22],5.32 µM
same,Activity,[23],Active
same,Activity,[24],33.56%
same,Activity,[25],53.36%
same,Activity,[26],Dose-dependent effect
same,Activity,[27],11.09%
same,Activity,[28],Active
same,Activity,[29],0.5%
same,IC50,[30],7.76 µM
same,Activity,[31],10.87%
same,Activity,[32],Active
same,Activity,[33],Dose-dependent effect
same,Activity,[34],10.7%
same,Activity,[35],10.92%
same,Activity,[36],Dose-dependent effect
same,Activity,[37],Active
same,Activity,[38],2.6%
same,Activity,[39],4.6%
same,viability at 0.5 µM,[40],86.2%
same,Activity,[41],14.9%
